Test results reported in ChEMBL document CHEMBL1158012, “Sapinofuranones A and B, two new 2(3H)-dihydrofuranones produced by sphaeropsis sapinea, a common pathogen of conifers” (J Nat Prod, 1999).

What was measured:
Assay type in all cases: organism-based
Conditions in all cases: in vivo
Cupressus sempervirens [1] = assay: Phytotoxicity against Cupressus sempervirens var. pyramidalis assessed as browning of twigs at 0.1 to 0.2 mg/ml after 96 hrs
How it was run: (§1)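 Severed cypress or pine twig cuttings were placed in 3 mL of test solution at 0.1-0.2 mg/mL for 96 h, then moved to distilled water. They were kept in a growth chamber at 23 °C, 60% relative humidity and low light. Symptoms were scored over 21 days.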

[2] = test system: Hesperocyparis macrocarpa; assay: Phytotoxicity against Cupressus macrocarpa var. lambertiana assessed as browning of twigs at 0.1 to 0.2 mg/ml after 96 hrs; how it was run: as §1
Pinus halepensis [3] = assay: Phytotoxicity against Pinus halepensis L assessed as yellowing of twigs at 0.1 to 0.2 mg/ml after 96 hrs; how it was run: as §1
Pinus radiata [4] = assay: Phytotoxicity against Pinus radiata L assessed as yellowing of twigs at 0.1 to 0.2 mg/ml after 96 hrs; how it was run: as §1
[5] = test system: Hesperocyparis macrocarpa; assay: Phytotoxicity against Cupressus macrocarpa var. lambertiana assessed as sapwood stain like symptoms on seedlings at 0.1 to 0.2 mg/ml after 96 hrs
How it was run: (§2)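 A 0.1 mg/mL solution was injected into the cortical tissue 25 cm from the apex of 3-year-old cypress or 2-year-old pine seedlings. Stain, needle and blight symptoms were then scored.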

Pinus radiata [6] = assay: Phytotoxicity against Pinus radiata L assessed as appearance of severe needles on seedlings at 0.1 to 0.2 mg/ml after 96 hrs; how it was run: as §2
Pinus halepensis [7] = assay: Phytotoxicity against Pinus halepensis L assessed as appearance of severe needles on seedlings at 0.1 to 0.2 mg/ml after 96 hrs; how it was run: as §2
Hesperocyparis arizonica [8] = assay: Phytotoxicity against Cupressus arizonica assessed as sapwood stain like symptoms on seedlings at 0.1 to 0.2 mg/ml after 96 hrs; how it was run: as §2
Solanum lycopersicum [9] = assay: Phytotoxicity against Lycopersicon esculatum L var. Marmande assessed as browning of petioles and leaves at 0.05 to 0.1 mg/ml after 48 hrs
How it was run: (§3)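 Tomato (var. Marmande) seedlings were grown at 25 °C, 70-80% relative humidity and a 12 h photoperiod. Cuttings from 21-day-old seedlings were placed in 3 mL of solution at 0.05-0.1 mg/mL for 48 h, then moved to distilled water. Epinasty and browning were scored over 2 days.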

Hesperocyparis arizonica [10] = assay: Phytotoxicity against Cupressus arizonica assessed as browning of twigs at 0.1 to 0.2 mg/ml after 96 hrs; how it was run: as §1
Cupressus sempervirens [11] = assay: Phytotoxicity against Cupressus sempervirens var. pyramidalis assessed as sapwood stain like symptoms on seedlings at 0.1 to 0.2 mg/ml after 96 hrs; how it was run: as §2
Solanum lycopersicum [12] = assay: Phytotoxicity against Lycopersicon esculatum L var. Marmande assessed as appearance of epinasty on petioles at 0.05 to 0.1 mg/ml after 48 hrs; how it was run: as §3

Measured: Activity

C/C=C/C=C\[C@H](O)[C@H]1CCC(=O)O1 [SAPINOFURANONE A]
Toxic: all assays above

C/C=C/C=C\[C@@H](O)[C@H]1CCC(=O)O1 [SAPINOFURANONE B]
Toxic: all assays above
